Test results published in ChEMBL document CHEMBL4673223, “Synthesis, Biological, and Structural Explorations of New Zwitterionic Derivatives of 14- O-Methyloxymorphone, as Potent μ/δ Opioid Agonists and Peripherally Selective Antinociceptives” (J Med Chem, 2019).
The source made the active and inactive calls. No cut-off for these calls is given here.

Assays:
[1] = Selectivity index, ratio of Ki for displacement of [3H]U69,593 from kappa opioid receptor in guinea-pig brain membranes to Ki for displacement of [3H]DAMGO from mu opioid receptor in rat brain membranes; format: cell membranes
How it was run: (§1)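 Guinea-pig brain membranes (0.3–0.5 mg protein) in 50 mM Tris-HCl, pH 7.4, were incubated with 1 nM [3H]U69,593 for 30 min at 30 °C, with 10 μM naloxone defining nonspecific binding. MOR was measured on rat brain membranes with 1 nM [3H]DAMGO for 45 min at 35 °C. Samples were filtered and scintillation counted, and Ki was obtained by Cheng–Prusoff; duplicates, 3–4 experiments.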

Mus musculus = assay: Antinociceptive activity in CD1 mouse assessed as inhibition of the writhing response at 200 ug/kg, sc and co-administered with 1 mg/kg naloxone methiodide and measured after 30 mins post dose by acetic acid-induced writhing assay; format: functional, organism-based; conditions: dose 200.0 µg/kg
How it was run: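 Male CD1 mice (30–35 g) received the agonist sc in saline (10 μL/g) together with sc naloxone methiodide 1 mg/kg. At 25 min, 0.6% acetic acid was given ip, and writhes were counted over a 10 min observation period (30 min post-dose). Results were expressed as mean writhes versus saline control and agonist-alone groups; n = 6–7 mice per group; ANOVA with Tukey post hoc.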

Rattus norvegicus = species: Rattus norvegicus; assay: Selectivity index, ratio of Ki for displacement of [3H][Ile5,6]deltorphin II from delta opioid receptor in rat brain membranes to Ki for displacement of [3H]DAMGO from mu opioid receptor in rat brain membranes; format: cell membranes
How it was run: (§2)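 Rat brain membranes (cerebella removed; 0.3–0.5 mg protein) in 50 mM Tris-HCl, pH 7.4, were incubated 45 min at 35 °C with 1 nM [3H]DAMGO (MOR) or 0.5 nM [3H][Ile5,6]deltorphin II (DOR) plus varied test concentrations. Nonspecific binding was set with 10 μM naloxone. Samples were GF/C filtered, washed and scintillation counted. Ki was obtained by Cheng–Prusoff; duplicates, 3–4 experiments.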

[2] = target: Delta-type opioid receptor (Homo sapiens) (UniProt P41143); assay: Displacement of [3H]diprenorphine from human DOR expressed in CHO cell membranes incubated for 60 mins liquid scintillation counting assay; conditions: Cell membrane, filed as agonist
How it was run: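 Membranes from CHO cells expressing human DOR (15–20 μg) in 50 mM Tris-HCl, pH 7.4, were incubated with 0.2 nM [3H]diprenorphine and varied test concentrations for 60 min at 25 °C. Nonspecific binding was set with 1–10 μM unlabeled diprenorphine. Samples were GF/C filtered and scintillation counted.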

Mu-type opioid receptor = Mu-type opioid receptor (Rattus norvegicus, UniProt P33535); assay: Displacement of [3H]DAMGO from mu opioid receptor in rat brain membranes incubated for 45 mins by liquid scintillation counting method; format: cell membranes, Membrane; how it was run: as §2
[3] = target: Kappa-type opioid receptor (Cavia porcellus, UniProt P41144); assay: Displacement of [3H]U69,593 from kappa opioid receptor in guinea-pig brain membranes incubated for 30 mins by liquid scintillation counting method; format: cell membranes, Membrane; how it was run: as §1
[4] = target: Delta-type opioid receptor (Rattus norvegicus, UniProt P33533); assay: Displacement of [3H][Ile5,6]deltorphin II from delta opioid receptor in rat brain membranes incubated for 45 mins by liquid scintillation counting method; format: cell membranes, Membrane; how it was run: as §2
Sequence of Delta-type opioid receptor (P33533 whole entry): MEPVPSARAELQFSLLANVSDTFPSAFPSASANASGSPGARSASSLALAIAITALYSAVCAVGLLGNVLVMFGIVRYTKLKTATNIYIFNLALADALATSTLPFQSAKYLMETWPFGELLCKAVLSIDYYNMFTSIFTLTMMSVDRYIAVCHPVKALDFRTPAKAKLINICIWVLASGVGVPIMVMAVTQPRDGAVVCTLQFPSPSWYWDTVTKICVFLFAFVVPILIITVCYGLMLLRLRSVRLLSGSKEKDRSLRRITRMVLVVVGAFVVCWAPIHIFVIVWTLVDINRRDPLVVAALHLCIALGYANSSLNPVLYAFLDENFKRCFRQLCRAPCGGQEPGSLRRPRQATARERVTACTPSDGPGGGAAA

Sequence of Delta-type opioid receptor (Homo sapiens) (P41143 whole entry): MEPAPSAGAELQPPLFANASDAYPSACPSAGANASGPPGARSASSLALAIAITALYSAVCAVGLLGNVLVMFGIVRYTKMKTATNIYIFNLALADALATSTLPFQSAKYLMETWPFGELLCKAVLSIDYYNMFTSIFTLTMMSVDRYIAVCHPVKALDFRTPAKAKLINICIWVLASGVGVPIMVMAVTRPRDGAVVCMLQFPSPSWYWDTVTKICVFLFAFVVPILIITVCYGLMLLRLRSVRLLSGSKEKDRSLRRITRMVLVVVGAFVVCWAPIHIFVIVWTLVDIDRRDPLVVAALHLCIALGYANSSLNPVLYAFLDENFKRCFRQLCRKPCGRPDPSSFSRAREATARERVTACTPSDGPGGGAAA
Sequence of Kappa-type opioid receptor (P41144 whole entry): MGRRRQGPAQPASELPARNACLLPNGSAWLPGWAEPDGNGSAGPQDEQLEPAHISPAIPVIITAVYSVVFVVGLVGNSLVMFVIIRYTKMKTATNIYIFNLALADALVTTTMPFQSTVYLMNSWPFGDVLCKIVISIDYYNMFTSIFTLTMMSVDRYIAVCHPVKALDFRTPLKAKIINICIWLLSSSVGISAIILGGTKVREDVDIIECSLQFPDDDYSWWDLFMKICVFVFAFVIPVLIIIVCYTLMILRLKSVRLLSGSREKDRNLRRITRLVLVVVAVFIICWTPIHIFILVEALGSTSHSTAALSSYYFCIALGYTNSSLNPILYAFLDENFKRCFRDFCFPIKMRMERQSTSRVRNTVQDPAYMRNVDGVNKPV
Sequence of Mu-type opioid receptor (P33535 whole entry): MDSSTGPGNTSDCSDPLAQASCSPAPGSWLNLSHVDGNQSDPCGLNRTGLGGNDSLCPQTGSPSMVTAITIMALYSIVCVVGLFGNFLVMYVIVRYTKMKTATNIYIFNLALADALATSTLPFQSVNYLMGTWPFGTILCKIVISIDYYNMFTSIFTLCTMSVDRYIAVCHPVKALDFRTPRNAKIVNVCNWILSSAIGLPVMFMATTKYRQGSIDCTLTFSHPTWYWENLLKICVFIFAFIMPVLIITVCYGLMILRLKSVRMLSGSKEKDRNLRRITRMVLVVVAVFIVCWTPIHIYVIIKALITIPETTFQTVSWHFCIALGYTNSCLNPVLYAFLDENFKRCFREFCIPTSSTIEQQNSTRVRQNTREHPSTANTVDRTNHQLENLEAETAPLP

| SMILES | Ratio Ki [1] | Activity (Mus musculus) | Ratio Ki (Rattus norvegicus) | Activity [2] | Ki (Mu-type opioid receptor) [nM] | Ki [3] [nM] | Ki [4] [nM] |
| --- | --- | --- | --- | --- | --- | --- | --- |
| CO[C@@]12CC[C@@H](N[C@@H](Cc3c[nH]c4ccccc34)C(=O)O)[C@@H]3Oc4c(O)ccc5c4[C@@]31CCN(C)[C@@H]2C5 | 13 | inactive | 1.8 | Active |  |  |  |
| CO[C@@]12CC[C@H](N[C@@H](Cc3ccccc3)C(=O)O)[C@@H]3Oc4c(O)ccc5c4[C@@]31CCN(C)[C@@H]2C5 | 30 |  | 3.9 | Active | 0.95 | 28.5 |  |
| CO[C@@]12CC[C@@H](N[C@@H](Cc3ccccc3)C(=O)O)[C@@H]3Oc4c(O)ccc5c4[C@@]31CCN(C)[C@@H]2C5 | 59 |  | 0.4 | Active | 2.58 | 151 | 1.03 |
| CO[C@@]12CC[C@@H](NCC(=O)NCC(=O)O)[C@@H]3Oc4c(O)ccc5c4[C@@]31CCN(C)[C@@H]2C5 | 44 | inactive | 1.6 | Active |  |  |  |
| CO[C@@]12CC[C@@H](N[C@@H](C)C(=O)O)[C@@H]3Oc4c(O)ccc5c4[C@@]31CCN(C)[C@@H]2C5 |  |  |  | Active |  | 63.7 | 7.71 |
